Laboratory results: article PMC3237191 (FEBS letters, 2011)

Tests used:
DGKε (DGKε-His6) [1] = molecular target: T1, DGKε (DGKε-His6) (Homo sapiens, UniProt P52429); assay: Triton X-100/DOPC mixed micelle assay with [γ-32P]-ATP; assay type: biochemical; conditions: 0.1 mM ATP; 15 mM Triton X-100; 22.5 mol% DOPC; lysate
T1 sequence (P52429 1-567): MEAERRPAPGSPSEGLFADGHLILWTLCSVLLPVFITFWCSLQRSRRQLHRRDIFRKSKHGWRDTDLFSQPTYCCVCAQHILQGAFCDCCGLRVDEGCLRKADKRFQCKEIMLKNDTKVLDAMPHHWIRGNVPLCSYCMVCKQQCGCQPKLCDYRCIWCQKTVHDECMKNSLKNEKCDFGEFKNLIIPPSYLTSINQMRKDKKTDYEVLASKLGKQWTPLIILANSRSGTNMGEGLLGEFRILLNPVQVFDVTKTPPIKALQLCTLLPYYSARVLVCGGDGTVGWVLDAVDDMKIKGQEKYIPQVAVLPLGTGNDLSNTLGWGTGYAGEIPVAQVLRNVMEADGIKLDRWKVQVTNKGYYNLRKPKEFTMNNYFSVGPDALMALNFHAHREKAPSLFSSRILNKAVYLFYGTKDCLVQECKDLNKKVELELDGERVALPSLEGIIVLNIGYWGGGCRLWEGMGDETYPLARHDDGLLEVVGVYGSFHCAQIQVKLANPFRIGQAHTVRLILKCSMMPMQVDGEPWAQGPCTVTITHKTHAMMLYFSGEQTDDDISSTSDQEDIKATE
Procedure, shortened: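 Enzyme is the 100,000 g supernatant (30 min, 4 °C) of baculovirus-infected Sf21 cells expressing human DGKε-His6. Cells were lysed 10 min on ice in 1% NP-40, 20 mM Tris-HCl pH 7.5, 150 mM NaCl, 1 mM EDTA, phosphatase and protease inhibitors, then sonicated 5 min. DAG substrate was dried with DOPC into lipid films for the micelles, and DAG level was varied. Run in triplicate. Vmax and Km come from nonlinear regression of v0 versus [S] and from Hanes plots.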

DGKε (DGKε-His6) [2] = molecular target: T1, DGKε (DGKε-His6); assay: Triton X-100/DOPC mixed micelle assay with [γ-32P]-ATP, nonlinear regression; assay type: biochemical; conditions: competitive; substrate 18:0/20:4-DAG; 0.1 mM ATP; 15 mM Triton X-100; lysate
Procedure, shortened: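 DGKε-His6 was taken from the high-speed supernatant of NP-40-lysed, sonicated Sf21 cells infected with baculovirus. It phosphorylated 18:0/20:4-DAG or 20:4/20:4-DAG in Triton X-100/DOPC mixed micelles with [γ-32P]-ATP, with a phosphatidic acid species added as inhibitor. PA stock levels were set from measured phosphate content. Ki was fitted by nonlinear regression to a competitive inhibition model.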

Row | Km (mol%) (DGKε (DGKε-His6) [1]) | Ki, mol% (DGKε (DGKε-His6) [2]) | Compound
1 | 2.0 ± 0.7 mol% | – | CCCCC/C=C\C/C=C\C/C=C\C/C=C\CCCC(=O)O[C@@H](CO)COC(=O)CCCCCCCCCCCCCCCCC [18:0/20:4-DAG, 1-stearoyl-2-arachidonoyl-DAG]
2 | 3.5 ± 0.4 mol% | – | CCCCC/C=C\C/C=C\CCCCCCCC(=O)OC[C@H](CO)OC(=O)CCCCCCC/C=C\C/C=C\CCCCC [18:2/18:2-DAG]
3 | 2.0 ± 0.7 mol% | – | CCCCC/C=C\C/C=C\C/C=C\C/C=C\CCCC(=O)OC[C@H](CO)OC(=O)CCC/C=C\C/C=C\C/C=C\C/C=C\CCCCC [20:4/20:4-DAG, 1,2-diarachidonoyl-DAG]
4 | – | 4.4 ± 1.0 mol% | CCCCC/C=C\C/C=C\C/C=C\C/C=C\CCCC(=O)OC[C@H](COP(=O)(O)O)OC(=O)CCC/C=C\C/C=C\C/C=C\C/C=C\CCCCC [20:4/20:4-PA]
